For data set [1], the species on record is Rattus norvegicus. In words: Duration of action in rat. It counts as ADME, organism-based. Conditions: in vivo. In a few lines:
(§1)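 In rats, phenylephrine-induced contraction of the prostate was measured in vivo. Antagonist potency is expressed as AD₅₀ in µg/kg. Duration of action is given in hours.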

Data set [2] deals with Adrenergic receptor alpha-1 (Rattus norvegicus) (UniProt P15823+P23944+P43140). In words: (§2) Binding affinity radioligand). Type of data set: protein assay.
The nature of data set [3]: Fold selectivity against alpha 1A adrenergic receptor over alpha 2A, 2B and 2C adrenergic receptors. In a few lines:
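Ki ratio derived from radioligand displacement at recombinant human adrenoceptors: α1a with [³H]prazosin, and α2a, α2b and α2c with [³H]rauwolscine, on membranes from cultured cells.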

For data set [4], the species on record is Rattus norvegicus. In words: Inhibition of phenylephrine induced contraction of the rat prostate. It counts as functional, Prostate gland. In a few lines: as §1
Data set [5] concerns the target T1, Alpha-1A adrenergic receptor (Rattus norvegicus) (UniProt P43140).
T1 sequence (whole entry): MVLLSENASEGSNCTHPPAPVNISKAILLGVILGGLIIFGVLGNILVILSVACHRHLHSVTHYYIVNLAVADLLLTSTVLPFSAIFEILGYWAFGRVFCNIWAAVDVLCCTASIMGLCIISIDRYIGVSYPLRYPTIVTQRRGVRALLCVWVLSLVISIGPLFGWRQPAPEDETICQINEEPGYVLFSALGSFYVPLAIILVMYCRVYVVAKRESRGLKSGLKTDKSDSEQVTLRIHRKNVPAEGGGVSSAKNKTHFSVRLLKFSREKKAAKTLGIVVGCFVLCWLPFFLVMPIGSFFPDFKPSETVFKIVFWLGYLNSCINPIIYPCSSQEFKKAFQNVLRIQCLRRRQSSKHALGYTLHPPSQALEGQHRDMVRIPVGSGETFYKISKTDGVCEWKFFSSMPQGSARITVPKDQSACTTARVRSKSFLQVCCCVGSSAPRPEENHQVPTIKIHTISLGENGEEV
The description is as §2.

Data set [6] concerns the target T2, Alpha-1B adrenergic receptor (Homo sapiens, UniProt P35368).
T2 sequence (P35368 whole entry): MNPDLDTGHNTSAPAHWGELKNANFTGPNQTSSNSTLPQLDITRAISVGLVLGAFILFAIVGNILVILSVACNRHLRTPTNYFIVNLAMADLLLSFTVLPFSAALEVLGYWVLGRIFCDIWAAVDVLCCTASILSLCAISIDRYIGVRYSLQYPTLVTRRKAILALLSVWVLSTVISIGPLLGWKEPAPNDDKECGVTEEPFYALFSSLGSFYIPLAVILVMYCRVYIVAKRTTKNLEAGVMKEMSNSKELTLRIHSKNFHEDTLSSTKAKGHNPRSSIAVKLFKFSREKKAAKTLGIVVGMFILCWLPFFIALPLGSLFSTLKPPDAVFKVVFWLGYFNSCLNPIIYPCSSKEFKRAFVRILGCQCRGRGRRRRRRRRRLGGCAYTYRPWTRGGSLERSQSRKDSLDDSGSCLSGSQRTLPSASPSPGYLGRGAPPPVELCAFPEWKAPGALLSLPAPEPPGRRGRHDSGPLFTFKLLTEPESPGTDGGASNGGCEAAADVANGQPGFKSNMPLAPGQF
The data set can be described thus: In vitro binding affinity against Alpha-1B adrenergic receptor at recombinant human receptor.

For data set [7], the target named is T3, Alpha-1A adrenergic receptor (Homo sapiens, UniProt P35348).
T3 sequence (P35348 whole entry): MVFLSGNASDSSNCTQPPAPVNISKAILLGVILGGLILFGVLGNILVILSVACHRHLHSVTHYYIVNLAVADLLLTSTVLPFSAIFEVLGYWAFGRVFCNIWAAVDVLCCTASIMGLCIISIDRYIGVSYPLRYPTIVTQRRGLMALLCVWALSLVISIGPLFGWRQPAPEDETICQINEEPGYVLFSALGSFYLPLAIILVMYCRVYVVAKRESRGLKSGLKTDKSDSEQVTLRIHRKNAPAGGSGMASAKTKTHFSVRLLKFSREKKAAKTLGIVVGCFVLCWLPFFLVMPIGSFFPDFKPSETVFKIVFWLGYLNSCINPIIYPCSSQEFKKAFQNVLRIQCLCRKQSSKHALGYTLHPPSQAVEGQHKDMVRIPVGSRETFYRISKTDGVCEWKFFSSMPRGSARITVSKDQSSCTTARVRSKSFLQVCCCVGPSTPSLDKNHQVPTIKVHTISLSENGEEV
In words: In vitro binding affinity against Alpha-1A adrenergic receptor […]. The procedure, abridged: (§3)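 Radioligand displacement on membranes from cultured cells expressing recombinant human α1a, α1b or α1d adrenoceptors, using [³H]prazosin as radioligand; Ki values reported.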

The target in data set [8] is T4, Alpha-1D adrenergic receptor (Homo sapiens, UniProt P25100).
T4 sequence (P25100 whole entry): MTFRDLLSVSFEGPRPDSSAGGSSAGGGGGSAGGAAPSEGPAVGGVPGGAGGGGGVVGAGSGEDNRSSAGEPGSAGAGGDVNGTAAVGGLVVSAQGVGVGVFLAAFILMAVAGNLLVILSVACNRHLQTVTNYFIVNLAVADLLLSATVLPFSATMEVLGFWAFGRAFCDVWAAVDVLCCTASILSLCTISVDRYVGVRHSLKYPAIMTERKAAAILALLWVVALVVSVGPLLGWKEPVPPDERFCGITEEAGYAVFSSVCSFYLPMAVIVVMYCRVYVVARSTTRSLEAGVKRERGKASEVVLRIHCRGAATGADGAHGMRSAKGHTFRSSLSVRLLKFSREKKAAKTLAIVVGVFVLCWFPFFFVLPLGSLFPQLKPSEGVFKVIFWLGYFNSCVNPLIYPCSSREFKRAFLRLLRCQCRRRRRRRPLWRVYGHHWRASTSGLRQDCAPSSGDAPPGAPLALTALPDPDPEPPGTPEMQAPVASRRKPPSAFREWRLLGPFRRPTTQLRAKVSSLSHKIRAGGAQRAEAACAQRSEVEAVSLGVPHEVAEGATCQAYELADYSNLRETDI
In words: In vitro binding affinity against Alpha-1D adrenergic receptor at recombinant human receptor. Conditions: in the assay text read “at recombinant human receptor” for “of human liver microsomes”. In a few lines: as §3

Data set [9] is described as follows: oral bioavailability in rat. It counts as ADME, organism-based. Conditions: in vivo. In a few lines: (§4)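 In rats, the compound was given at 3 mg/kg iv and 10 mg/kg po. Plasma AUC was measured for each route, with oral bioavailability and plasma half-life derived from the plasma profiles.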
Data set [10] in a line: oral bioavailability in dog. It counts as ADME, organism-based, Canis lupus familiaris. Conditions: in vivo.
Data set [11] can be described thus: Plasma half life in dog. It counts as ADME, organism-based, Canis lupus familiaris.
Data set [12] in a line: Plasma half life in rat. It counts as ADME, organism-based. The procedure, abridged:
as §4

Data set [13] has as its target Mu-type opioid receptor (Homo sapiens, UniProt P35372). In words: Binding affinity against opioid receptor using [3H]-DAMGO as radioligand.

Structures are written as SMILES. Where “and” joins values, the source holds several entries; their conditions need not be identical. Equal values may be shown once. Some results are limits rather than exact numbers.

Results on twelve compounds are retold here after ChEMBL document CHEMBL1132478, “Design and synthesis of novel alpha(1)(a) adrenoceptor-selective antagonists. 3. Approaches to eliminate opioid agonist metabolites by using substituted phenylpiperazine side chains” (J Med Chem, 1999).

Chain of Mu-type opioid receptor (P35372 whole entry): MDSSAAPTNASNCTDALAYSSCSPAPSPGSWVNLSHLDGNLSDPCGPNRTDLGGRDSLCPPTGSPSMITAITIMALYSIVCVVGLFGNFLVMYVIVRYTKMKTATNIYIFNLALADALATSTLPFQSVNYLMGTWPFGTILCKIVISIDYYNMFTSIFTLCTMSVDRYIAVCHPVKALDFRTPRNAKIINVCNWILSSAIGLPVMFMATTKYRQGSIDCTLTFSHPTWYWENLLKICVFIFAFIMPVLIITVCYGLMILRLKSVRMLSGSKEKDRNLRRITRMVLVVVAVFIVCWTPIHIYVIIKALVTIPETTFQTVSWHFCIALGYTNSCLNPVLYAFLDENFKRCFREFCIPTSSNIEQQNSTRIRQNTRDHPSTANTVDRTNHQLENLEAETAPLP
Chain of Adrenergic receptor alpha-1 (Rattus norvegicus) (P15823 whole entry, looked up, one chain of several): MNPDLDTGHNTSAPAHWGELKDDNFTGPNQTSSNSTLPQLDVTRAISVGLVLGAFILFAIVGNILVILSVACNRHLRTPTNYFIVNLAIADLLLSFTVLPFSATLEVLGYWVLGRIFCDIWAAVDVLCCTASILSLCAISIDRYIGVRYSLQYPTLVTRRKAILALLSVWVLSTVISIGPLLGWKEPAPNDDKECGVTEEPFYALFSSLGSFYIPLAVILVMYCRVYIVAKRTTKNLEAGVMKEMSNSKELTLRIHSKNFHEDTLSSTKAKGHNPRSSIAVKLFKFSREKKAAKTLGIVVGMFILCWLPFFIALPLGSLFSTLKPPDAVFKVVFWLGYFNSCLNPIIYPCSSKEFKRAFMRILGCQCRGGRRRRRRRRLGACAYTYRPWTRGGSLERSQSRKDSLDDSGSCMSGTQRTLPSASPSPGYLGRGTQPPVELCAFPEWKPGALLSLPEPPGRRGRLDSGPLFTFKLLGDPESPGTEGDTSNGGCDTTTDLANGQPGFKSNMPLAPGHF
Chain of Adrenergic receptor alpha-1 (Rattus norvegicus) (P23944 whole entry, looked up, one chain of several): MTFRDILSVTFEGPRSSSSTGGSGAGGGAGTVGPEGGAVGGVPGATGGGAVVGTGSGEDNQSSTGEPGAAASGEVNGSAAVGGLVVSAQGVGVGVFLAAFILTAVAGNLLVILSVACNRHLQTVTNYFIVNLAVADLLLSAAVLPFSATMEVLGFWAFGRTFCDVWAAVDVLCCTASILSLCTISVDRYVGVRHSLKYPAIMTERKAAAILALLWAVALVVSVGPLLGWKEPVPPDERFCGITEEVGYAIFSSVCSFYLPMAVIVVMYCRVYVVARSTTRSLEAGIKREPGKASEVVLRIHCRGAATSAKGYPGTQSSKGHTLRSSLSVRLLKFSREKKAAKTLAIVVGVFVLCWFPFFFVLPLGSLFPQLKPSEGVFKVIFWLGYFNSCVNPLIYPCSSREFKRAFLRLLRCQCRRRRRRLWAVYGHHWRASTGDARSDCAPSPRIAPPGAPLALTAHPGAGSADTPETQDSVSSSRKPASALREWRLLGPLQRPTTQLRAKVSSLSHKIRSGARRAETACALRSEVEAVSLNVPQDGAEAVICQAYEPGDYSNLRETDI

In [1], `CCC1=C(C(N)=O)C(c2ccc(F)c(F)c2)N(C(=O)NCCCN2CCC(C(=O)OC)(c3ccccc3)CC2)C(=O)N1` (configuration not stated) had a Duration of action of more than 4 h. Further, the figures for the Kb in data set [2] and in [5] were more than 1000 nM and 0.4 nM, respectively. In data set [3], the Fold selectivity is more than 3200. The compound further registered an AD50 in data set [4] of 0.02 mg/kg.

As usually defined, the Ki is a dissociation constant, usually derived from enzyme kinetics or from competition with a known ligand. Compound `COC(=O)C1=C(C)NC(=O)N(C(=O)NCCCN2CCN(c3ccccc3[N+](=O)[O-])CC2)C1c1ccc(F)c(F)c1` (configuration not stated) showed a Fold selectivity in data set [3] of more than 23000. Moreover, the Ki in data set [6] worked out at 23 nM; in [7], 0.01 nM; in data set [8], 32 nM.

In the case of `COC(=O)C1=C(C)NC(=O)N(C(=O)NCCCN2CCN(c3ccc(OC)cc3)CC2)C1c1ccc(F)c(F)c1` (configuration not stated), in [3], the Fold selectivity is more than 15. For the same compound, the figures for the Ki in data set [6], in data set [7] and in data set [8] were 410 nM, 14 nM and 480 nM, respectively.

Compound `CCC1=C(C(=O)OC)C(c2ccc(F)cc2F)N(C(=O)NCCCN2CCN(c3ccccc3C(N)=O)CC2)C(=O)N1` (configuration not stated) gave a Fold selectivity in data set [3] of more than 1900. In addition, the inhibition constant (Ki) in data set [6] amounted to 32 nM; in data set [7], 0.1 nM; in data set [8], 91 nM.

For `COCC1=C(C(=O)OC)C(c2ccc(F)c(F)c2)N(C(=O)NCCCN2CCN(c3ccccc3C(N)=O)CC2)C(=O)N1` (configuration not stated), in data set [3], the Fold selectivity is more than 4500. In addition, the Ki in [6] amounted to 100 nM; in data set [7], 0.1 nM; in data set [8] it was 140 nM.

Turning to `COC(=O)C1=C(C)NC(=O)N(C(=O)NCCCN2CCN(c3ccccc3[N+](=O)[O-])C[C@H]2C)C1c1ccc(F)c(F)c1` (some centres not stated), in data set [3], the Fold selectivity is more than 1600. For the same compound, the Ki was 13 nM in [6], 0.05 nM in [7] and 28 nM in [8].

For `COC(=O)C1=C(C)NC(=O)N(C(=O)NCCCN2CCN(c3ccc(C(C)=O)cc3)CC2)C1c1ccc(F)c(F)c1` (configuration not stated), in data set [3], the Fold selectivity is more than 2. The Ki worked out at 1300 nM in [6], 430 nM in [7] and 1800 nM in [8].

As usually defined, the bioavailability is the share of a dose that reaches the circulation, judged against a reference dose that is usually intravenous. Lower therefore signals poor availability. The half-life is the time in which the quantity being followed falls by half. Read a low half-life as rapid decline. `COC(=O)C1=C(C)NC(=O)N(C(=O)NCCCN2CCN(c3ccccc3C(N)=O)CC2)C1c1ccc(F)c(F)c1` (configuration not stated) had a Duration of action in [1] of more than 4 h. In data set [3], this compound came in with a Fold selectivity of more than 3000. In addition, the bioavailability is 13% in data set [9] and 4% in data set [10]. In addition, in data set [4], the AD50 turned out to be 0.022 mg/kg. In addition, the Ki in data set [6] is 190 nM and 135 nM; in data set [7], 0.12 nM and 0.26 nM; in data set [13] it was more than 30000 nM; in data set [8] it was 250 nM and 310 nM. Further, the half-life is 2.4 h in data set [11] and 2 h in [12]. In data set [5], this compound gave a Kb of 0.3 nM.

Regarding `CCOc1ccccc1N1CCN(CCCNC(=O)N2C(=O)NC(C)=C(C(=O)OC)C2c2ccc(F)c(F)c2)CC1` (configuration not stated), the Fold selectivity in [3] was more than 210. Also, the Ki was determined as 8.8 nM in data set [6], 0.1 nM in [7] and 14 nM in data set [8].

In [3], `COC(=O)C1=C(C)NC(=O)N(C(=O)NCCCN2CCN(c3ccccc3C(N)=O)CC2)C1c1cc(F)c(F)c(F)c1` (configuration not stated) displayed a Fold selectivity of more than 430. In addition, the inhibitory constant (Ki) was 58 nM in data set [6], 0.3 nM in data set [7] and 140 nM in [8].

`CC(=O)C1=C(C)NC(=O)N(C(=O)NCCCN2CCN(c3ccccc3C(N)=O)CC2)C1c1cc(F)c(F)c(F)c1` (configuration not stated) had a Fold selectivity in [3] of more than 160. Moreover, the results for the Ki in [6], in data set [7] and in [8] were 220 nM, 0.4 nM and 390 nM, respectively.

The compound `COC(=O)C1=C(C)NC(=O)N(C(=O)NCCCN2CCN(c3ccccc3C)CC2)C1c1ccc(F)c(F)c1` (configuration not stated) registered a Fold selectivity in [3] of more than 110. Further, the Ki in data set [6] stood at 17 nM; in data set [7], 0.3 nM; in data set [8], 9.8 nM.
